Experimental data as given in ChEMBL document CHEMBL1811853, “Design and evaluation of 3-aminopyrazolopyridinone kinase inhibitors inspired by the natural product indirubin” (Bioorg Med Chem, 2011).

Tests used:
[1] = biological target: MAP kinase-activated protein kinase 2 (Homo sapiens, UniProt P49137); test: Inhibition of MAPKAPK2 at 30 uM by microfluidic mobility shift assay
Summary of the method: (§1)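 Single-concentration screen, singlicate, 30 uM final (diluted from 1 mM DMSO solutions), fluorescently tagged peptide substrate appropriate to each kinase, ATP at apparent Km for each protein. Phosphorylated and unphosphorylated peptides separated electrophoretically; conversion is the phosphorylated peak area over the sum of both peaks. No-inhibitor and no-ATP controls; H89 reference on each plate.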

[2] = biological target: Ribosomal protein S6 kinase alpha-1 (Homo sapiens) (UniProt Q15418); test: Inhibition of RSK1 at 30 uM by microfluidic mobility shift assay; summary of the method: as §1
Sequence of Ribosomal protein S6 kinase alpha-1 (Homo sapiens) (Q15418 whole entry): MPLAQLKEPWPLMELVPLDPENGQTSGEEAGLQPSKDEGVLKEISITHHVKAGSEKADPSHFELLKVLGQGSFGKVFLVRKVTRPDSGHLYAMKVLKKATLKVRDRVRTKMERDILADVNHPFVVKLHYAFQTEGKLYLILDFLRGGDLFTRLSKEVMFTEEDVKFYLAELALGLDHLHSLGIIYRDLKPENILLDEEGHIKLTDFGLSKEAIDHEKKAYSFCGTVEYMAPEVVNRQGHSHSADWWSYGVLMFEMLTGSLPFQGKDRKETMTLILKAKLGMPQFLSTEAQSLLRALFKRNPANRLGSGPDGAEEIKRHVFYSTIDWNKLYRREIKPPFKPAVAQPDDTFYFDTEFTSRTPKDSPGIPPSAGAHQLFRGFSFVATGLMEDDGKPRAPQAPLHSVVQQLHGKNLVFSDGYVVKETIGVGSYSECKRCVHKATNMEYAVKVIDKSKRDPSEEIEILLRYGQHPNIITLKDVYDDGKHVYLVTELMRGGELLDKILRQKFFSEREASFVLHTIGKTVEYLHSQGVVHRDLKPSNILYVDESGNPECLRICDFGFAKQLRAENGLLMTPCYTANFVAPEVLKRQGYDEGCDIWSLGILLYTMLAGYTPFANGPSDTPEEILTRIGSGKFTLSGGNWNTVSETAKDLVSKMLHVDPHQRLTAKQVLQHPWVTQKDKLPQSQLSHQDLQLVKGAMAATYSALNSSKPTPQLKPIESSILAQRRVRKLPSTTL

[3] = biological target: T1, MAP kinase-activated protein kinase 5 (Homo sapiens) (UniProt Q8IW41); test: Inhibition of PRAK1 at 30 uM by microfluidic mobility shift assay; summary of the method: as §1
T1 sequence (whole entry): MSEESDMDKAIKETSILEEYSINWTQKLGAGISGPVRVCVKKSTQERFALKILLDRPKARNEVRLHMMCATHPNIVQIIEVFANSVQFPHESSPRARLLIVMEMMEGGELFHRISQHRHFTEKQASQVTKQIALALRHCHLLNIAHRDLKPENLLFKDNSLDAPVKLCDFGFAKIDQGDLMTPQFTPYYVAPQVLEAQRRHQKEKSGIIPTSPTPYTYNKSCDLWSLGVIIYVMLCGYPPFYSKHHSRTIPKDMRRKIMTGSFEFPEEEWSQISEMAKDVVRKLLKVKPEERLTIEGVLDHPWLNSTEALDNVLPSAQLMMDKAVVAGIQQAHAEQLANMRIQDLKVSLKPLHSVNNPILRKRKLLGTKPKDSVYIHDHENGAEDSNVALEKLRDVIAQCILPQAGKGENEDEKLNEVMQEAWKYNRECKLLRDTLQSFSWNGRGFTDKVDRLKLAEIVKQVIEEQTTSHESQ

[4] = biological target: Mitogen-activated protein kinase 3 (Homo sapiens) (UniProt P27361); test: Inhibition of ERK1 at 30 uM by microfluidic mobility shift assay; summary of the method: as §1
Sequence of Mitogen-activated protein kinase 3 (Homo sapiens) (P27361 whole entry): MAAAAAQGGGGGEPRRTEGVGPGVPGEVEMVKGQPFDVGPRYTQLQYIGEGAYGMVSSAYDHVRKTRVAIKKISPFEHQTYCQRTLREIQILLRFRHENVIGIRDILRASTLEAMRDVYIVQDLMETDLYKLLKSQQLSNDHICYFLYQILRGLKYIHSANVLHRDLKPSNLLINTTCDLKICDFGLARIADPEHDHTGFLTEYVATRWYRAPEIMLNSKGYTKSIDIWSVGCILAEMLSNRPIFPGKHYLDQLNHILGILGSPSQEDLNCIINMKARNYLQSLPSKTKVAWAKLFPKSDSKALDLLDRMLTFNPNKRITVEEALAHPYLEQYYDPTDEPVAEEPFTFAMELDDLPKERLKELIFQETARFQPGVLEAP

[5] = biological target: T2, Serine/threonine-protein kinase D2 (Homo sapiens) (UniProt Q9BZL6); test: Inhibition of PKD2 at 30 uM by microfluidic mobility shift assay; summary of the method: as §1
T2 sequence (whole entry): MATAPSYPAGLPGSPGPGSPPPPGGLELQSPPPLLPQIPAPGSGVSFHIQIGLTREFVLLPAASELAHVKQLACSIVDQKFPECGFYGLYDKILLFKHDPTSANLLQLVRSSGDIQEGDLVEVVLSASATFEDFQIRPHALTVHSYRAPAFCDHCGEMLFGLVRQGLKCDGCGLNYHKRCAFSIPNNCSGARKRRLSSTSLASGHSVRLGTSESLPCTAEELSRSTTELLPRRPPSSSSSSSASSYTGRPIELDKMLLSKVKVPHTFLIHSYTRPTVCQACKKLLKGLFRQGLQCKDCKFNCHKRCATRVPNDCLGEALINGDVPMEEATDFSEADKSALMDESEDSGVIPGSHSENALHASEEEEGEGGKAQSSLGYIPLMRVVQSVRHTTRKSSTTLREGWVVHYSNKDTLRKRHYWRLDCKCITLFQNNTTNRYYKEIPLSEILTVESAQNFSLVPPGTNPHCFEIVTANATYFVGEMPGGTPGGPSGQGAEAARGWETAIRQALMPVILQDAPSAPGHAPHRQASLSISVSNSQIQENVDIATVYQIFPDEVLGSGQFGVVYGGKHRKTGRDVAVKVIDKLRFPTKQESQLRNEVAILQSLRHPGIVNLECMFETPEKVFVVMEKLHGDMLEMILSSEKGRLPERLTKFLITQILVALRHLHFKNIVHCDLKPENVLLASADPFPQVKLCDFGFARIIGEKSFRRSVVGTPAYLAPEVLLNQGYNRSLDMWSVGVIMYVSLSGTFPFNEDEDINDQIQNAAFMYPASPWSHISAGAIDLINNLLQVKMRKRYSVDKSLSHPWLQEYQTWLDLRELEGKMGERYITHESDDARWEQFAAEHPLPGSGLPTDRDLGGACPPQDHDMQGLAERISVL

[6] = biological target: T3, Serine/threonine-protein kinase Chk1 (Homo sapiens) (UniProt O14757); test: Inhibition of CHK1 at 30 uM by microfluidic mobility shift assay; summary of the method: as §1
T3 sequence (whole entry): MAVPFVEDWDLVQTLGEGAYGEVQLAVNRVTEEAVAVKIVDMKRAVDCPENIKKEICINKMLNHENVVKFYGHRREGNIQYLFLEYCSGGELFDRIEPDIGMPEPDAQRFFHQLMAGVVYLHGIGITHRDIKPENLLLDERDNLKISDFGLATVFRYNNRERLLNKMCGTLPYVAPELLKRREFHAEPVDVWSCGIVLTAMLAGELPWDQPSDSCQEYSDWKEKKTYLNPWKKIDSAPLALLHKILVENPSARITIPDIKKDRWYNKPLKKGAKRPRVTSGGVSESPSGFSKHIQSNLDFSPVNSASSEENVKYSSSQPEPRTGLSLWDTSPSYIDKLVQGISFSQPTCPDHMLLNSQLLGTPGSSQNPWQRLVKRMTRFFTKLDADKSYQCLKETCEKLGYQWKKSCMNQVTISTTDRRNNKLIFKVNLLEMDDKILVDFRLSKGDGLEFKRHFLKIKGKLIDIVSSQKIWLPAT

[7] = biological target: Tyrosine-protein kinase ABL1 (Homo sapiens, UniProt P00519); test: Inhibition of ABL at 30 uM by microfluidic mobility shift assay; summary of the method: as §1
Sequence of Tyrosine-protein kinase ABL1 (P00519 whole entry): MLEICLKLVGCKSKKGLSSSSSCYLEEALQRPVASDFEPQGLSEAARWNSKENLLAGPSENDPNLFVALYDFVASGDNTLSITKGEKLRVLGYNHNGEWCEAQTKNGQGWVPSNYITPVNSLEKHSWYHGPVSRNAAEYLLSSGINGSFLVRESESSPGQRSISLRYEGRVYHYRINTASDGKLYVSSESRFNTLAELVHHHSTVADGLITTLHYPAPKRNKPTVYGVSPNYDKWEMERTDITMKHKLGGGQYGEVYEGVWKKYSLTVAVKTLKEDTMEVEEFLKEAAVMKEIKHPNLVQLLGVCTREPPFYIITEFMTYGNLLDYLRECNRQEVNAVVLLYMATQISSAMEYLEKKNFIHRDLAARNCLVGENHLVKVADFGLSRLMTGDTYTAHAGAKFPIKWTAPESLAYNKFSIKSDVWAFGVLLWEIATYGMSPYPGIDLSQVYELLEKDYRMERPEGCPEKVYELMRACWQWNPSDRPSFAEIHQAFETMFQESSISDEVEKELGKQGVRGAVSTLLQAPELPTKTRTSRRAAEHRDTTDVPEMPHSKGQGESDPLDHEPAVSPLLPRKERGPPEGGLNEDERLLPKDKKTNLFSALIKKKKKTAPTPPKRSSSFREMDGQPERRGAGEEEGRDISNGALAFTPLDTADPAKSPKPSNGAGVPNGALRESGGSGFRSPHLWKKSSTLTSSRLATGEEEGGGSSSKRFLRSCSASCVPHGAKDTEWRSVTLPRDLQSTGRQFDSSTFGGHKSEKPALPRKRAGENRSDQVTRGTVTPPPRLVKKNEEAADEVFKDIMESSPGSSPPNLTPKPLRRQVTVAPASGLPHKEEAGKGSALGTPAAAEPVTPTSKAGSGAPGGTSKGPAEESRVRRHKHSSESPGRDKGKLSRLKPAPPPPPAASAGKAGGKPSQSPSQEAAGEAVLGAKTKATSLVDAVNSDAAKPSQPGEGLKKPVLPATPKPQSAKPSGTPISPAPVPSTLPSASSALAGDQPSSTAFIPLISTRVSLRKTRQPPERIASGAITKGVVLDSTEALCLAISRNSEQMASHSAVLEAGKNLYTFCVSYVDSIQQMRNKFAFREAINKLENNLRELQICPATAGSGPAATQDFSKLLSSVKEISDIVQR

[8] = biological target: Tyrosine-protein kinase Fyn (Homo sapiens, UniProt P06241); test: Inhibition of FYN at 30 uM by microfluidic mobility shift assay; summary of the method: as §1
[9] = biological target: Tyrosine-protein kinase Lyn (Homo sapiens, UniProt P07948); test: Inhibition of LYN at 30 uM by microfluidic mobility shift assay; summary of the method: as §1
Sequence of Tyrosine-protein kinase Lyn (P07948 2-512 limits assumed): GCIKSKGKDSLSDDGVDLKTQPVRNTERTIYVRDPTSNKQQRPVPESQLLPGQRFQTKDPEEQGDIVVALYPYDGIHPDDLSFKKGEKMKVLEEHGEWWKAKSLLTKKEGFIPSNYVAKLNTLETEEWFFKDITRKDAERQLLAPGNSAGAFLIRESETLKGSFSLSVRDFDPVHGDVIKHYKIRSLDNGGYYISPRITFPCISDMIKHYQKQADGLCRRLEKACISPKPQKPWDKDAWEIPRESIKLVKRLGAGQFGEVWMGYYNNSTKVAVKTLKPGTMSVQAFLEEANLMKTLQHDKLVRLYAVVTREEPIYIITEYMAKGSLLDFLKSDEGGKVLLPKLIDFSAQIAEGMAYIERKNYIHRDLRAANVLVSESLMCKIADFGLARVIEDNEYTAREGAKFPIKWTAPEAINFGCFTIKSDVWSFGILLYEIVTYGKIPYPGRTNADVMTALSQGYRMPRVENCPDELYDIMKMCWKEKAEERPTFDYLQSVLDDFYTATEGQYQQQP

[10] = biological target: Tyrosine-protein kinase Lck (Homo sapiens, UniProt P06239); test: Inhibition of LCK at 30 uM by microfluidic mobility shift assay; summary of the method: as §1
Sequence of Tyrosine-protein kinase Lck (P06239 2-509 limits assumed): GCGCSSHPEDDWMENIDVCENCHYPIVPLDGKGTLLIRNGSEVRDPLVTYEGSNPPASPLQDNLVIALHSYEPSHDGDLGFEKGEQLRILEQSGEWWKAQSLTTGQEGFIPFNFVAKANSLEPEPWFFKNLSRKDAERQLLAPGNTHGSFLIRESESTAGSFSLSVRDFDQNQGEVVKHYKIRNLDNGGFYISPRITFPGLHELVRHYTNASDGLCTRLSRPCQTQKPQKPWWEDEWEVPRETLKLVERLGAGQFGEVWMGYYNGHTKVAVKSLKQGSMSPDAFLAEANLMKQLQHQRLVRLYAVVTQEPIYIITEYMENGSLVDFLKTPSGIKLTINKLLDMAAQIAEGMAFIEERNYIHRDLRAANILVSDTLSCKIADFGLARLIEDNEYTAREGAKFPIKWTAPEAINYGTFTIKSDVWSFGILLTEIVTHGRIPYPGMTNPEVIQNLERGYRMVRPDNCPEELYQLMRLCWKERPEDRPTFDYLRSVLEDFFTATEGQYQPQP

[11] = biological target: Proto-oncogene tyrosine-protein kinase Src (Homo sapiens, UniProt P12931); test: Inhibition of SRC at 30 uM by microfluidic mobility shift assay; summary of the method: as §1
[12] = biological target: Mitogen-activated protein kinase 1 (Homo sapiens) (UniProt P28482); test: Inhibition of ERK2 at 30 uM by microfluidic mobility shift assay; summary of the method: as §1
[13] = Inhibition of PKA at 30 uM by microfluidic mobility shift assay; summary of the method: as §1
[14] = biological target: RAC-beta serine/threonine-protein kinase (Homo sapiens) (UniProt P31751); test: Inhibition of AKT2 at 30 uM by microfluidic mobility shift assay; summary of the method: as §1
[15] = biological target: Mitogen-activated protein kinase 14 (Homo sapiens, UniProt Q16539); test: Inhibition of p38alpha at 30 uM by microfluidic mobility shift assay; summary of the method: as §1
Sequence of Mitogen-activated protein kinase 14 (Q16539 whole entry): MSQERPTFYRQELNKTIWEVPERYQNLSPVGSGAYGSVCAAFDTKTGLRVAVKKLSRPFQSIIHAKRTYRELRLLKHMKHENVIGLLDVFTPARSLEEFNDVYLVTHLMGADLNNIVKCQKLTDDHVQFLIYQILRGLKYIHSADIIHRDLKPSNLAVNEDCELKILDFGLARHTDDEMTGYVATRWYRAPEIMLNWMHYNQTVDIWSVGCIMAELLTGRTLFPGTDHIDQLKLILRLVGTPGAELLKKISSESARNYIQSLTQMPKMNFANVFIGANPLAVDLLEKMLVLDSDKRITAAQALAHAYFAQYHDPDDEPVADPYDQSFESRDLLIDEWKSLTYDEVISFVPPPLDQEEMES

[16] = biological target: RAC-alpha serine/threonine-protein kinase (Homo sapiens) (UniProt P31749); test: Inhibition of AKT1 at 30 uM by microfluidic mobility shift assay; summary of the method: as §1
Sequence of RAC-alpha serine/threonine-protein kinase (Homo sapiens) (P31749 whole entry): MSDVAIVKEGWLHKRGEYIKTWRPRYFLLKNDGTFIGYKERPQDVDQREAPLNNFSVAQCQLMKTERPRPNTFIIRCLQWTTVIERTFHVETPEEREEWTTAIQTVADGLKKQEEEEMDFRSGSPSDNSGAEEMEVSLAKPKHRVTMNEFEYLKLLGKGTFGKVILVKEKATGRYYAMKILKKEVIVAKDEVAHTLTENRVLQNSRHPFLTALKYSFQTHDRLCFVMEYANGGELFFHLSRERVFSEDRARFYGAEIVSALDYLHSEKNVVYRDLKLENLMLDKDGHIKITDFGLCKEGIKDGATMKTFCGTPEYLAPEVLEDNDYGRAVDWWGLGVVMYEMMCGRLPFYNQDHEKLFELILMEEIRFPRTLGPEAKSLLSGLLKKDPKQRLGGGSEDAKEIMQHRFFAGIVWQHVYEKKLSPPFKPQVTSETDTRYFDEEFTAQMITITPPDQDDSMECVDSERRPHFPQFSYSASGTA

[17] = biological target: Ribosomal protein S6 kinase alpha-5 (Homo sapiens) (UniProt O75582); test: Inhibition of MSK1 at 30 uM by microfluidic mobility shift assay; summary of the method: as §1
Sequence of Ribosomal protein S6 kinase alpha-5 (Homo sapiens) (O75582 whole entry, looked up): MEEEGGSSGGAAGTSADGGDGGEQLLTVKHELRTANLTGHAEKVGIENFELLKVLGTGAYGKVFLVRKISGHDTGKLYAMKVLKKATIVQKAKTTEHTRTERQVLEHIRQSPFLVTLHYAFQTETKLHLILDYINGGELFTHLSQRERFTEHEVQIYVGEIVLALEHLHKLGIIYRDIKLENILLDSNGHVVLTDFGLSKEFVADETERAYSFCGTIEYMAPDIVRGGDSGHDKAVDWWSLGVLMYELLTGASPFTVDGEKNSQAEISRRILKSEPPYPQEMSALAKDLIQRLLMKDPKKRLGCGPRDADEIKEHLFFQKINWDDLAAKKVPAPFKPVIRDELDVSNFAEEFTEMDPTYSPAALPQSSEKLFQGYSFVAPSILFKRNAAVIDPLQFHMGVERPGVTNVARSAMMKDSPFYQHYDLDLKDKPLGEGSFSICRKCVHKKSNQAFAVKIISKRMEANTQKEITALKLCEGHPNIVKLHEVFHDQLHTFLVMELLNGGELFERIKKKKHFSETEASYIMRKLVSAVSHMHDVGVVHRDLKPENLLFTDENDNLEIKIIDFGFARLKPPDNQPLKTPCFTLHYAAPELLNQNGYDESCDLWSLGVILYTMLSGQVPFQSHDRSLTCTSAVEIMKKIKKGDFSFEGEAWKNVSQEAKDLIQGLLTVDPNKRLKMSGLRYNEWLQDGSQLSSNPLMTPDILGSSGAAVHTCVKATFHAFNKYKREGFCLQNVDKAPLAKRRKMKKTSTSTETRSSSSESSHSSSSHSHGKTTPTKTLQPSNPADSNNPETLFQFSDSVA

| inhibition [1] [%] | inhibition [2] [%] | inhibition [3] [%] | inhibition [4] [%] | inhibition [5] [%] | inhibition [6] [%] | inhibition [7] [%] | inhibition [8] [%] | inhibition [9] [%] | inhibition [10] [%] | inhibition [11] [%] | inhibition [12] [%] | inhibition [13] [%] | inhibition [14] [%] | inhibition [15] [%] | inhibition [16] [%] | inhibition [17] [%] | Structure (SMILES) |
| --- | --- | --- | --- | --- | --- | --- | --- | --- | --- | --- | --- | --- | --- | --- | --- | --- | --- |
| 37 | 22 | 13 | 57 | 29 | 21 | 28 | 28 | 39 | 37 | 46 | 38 | 55 | 4 | 1 | 2 | 29 | Nc1n[nH]c2cc(-c3ccncc3)[nH]c(=O)c12 |
| 30 | 6 | 8 | 4 | -1 | 7 | 12 | 2 | 3 | 6 | 14 | 0 | 57 | 8 | -7 | -3 | 56 | Cc1cc2[nH]nc(N)c2c(=O)[nH]1 |
| -1 | 46 | 10 | 6 | 14 | 11 | 18 | 53 | 45 | 48 | 33 | 6 | 86 | 11 | 1 | 36 | 87 | Cc1cc2[nH]nc(N)c2c(N2CCCCC2)n1 |
| 36 | 9 | 9 | 10 | 17 | 34 | 27 | 24 | 10 | 21 | 18 | 9 | 5 | 10 | 1 | 7 | -4 | Cn1nc(N)c2c(=O)[nH]c(-c3ccccn3)cc21 |
| 1 | -6 | 0 | 0 | 8 | 7 | -2 | 11 | 1 | 4 | -2 | 3 | -2 | 16 | 0 | 1 | 4 | Cc1cc2c(c(NS(C)(=O)=O)nn2C)c(=O)[nH]1 |
| 24 | 18 | 13 | 13 | 21 | 11 | 23 | 20 | 19 | 11 | 15 | 7 | 10 | 25 | -1 | 13 | 13 | COc1ccc(-c2c(C)[nH]c(=O)c3c(N)nn(C)c23)cc1 |
| 5 | -9 | 0 | 5 | -7 | 17 | 0 | 11 | 12 | 7 | 6 | 6 | 2 | -1 | -4 | -3 | 1 | Nc1n[nH]c2c3c([nH]c(=O)c12)CCCC3 |
| 6 | -4 | 5 | 5 | 4 | 7 | -8 | -1 | 6 | 1 | 2 | 8 | 19 | -3 | 1 | 6 | 0 | COCCNc1nc(C)cc2c1c(N)nn2C |
| 51 | 18 | 16 | 28 | 36 | 36 | 53 | 56 | 49 | 46 | 62 | 16 | 8 | -8 | 5 | 9 | 9 | COc1ccc(-c2cc3c(c(N)nn3C)c(=O)[nH]2)cc1 |
| 11 | -5 | 2 | 10 | 5 | 2 | 11 | 7 | 6 | 9 | 13 | 5 | 3 | 3 | -1 | 5 | 7 | COC(=O)CCc1c(C)[nH]c(=O)c2c(N)nn(C)c12 |
| 6 | 5 | 2 | 21 | 15 | 11 | 13 | 9 | 8 | 8 | 7 | 18 | 1 | 3 | 85 | 7 | -1 | CC(C)(C)c1cc2nn(-c3ccccc3)c(N)c2c(=O)[nH]1 |
